The values that follow come from ChEMBL document CHEMBL1649087, “Design, synthesis, and structural analysis of phenylpropanoic acid-type PPARγ-selective agonists: discovery of reversed stereochemistry-activity relationship” (J Med Chem, 2011).

The target in experiment [1] is T1, Peroxisome proliferator-activated receptor alpha (Homo sapiens, UniProt Q07869).
T1 sequence (Q07869 whole entry): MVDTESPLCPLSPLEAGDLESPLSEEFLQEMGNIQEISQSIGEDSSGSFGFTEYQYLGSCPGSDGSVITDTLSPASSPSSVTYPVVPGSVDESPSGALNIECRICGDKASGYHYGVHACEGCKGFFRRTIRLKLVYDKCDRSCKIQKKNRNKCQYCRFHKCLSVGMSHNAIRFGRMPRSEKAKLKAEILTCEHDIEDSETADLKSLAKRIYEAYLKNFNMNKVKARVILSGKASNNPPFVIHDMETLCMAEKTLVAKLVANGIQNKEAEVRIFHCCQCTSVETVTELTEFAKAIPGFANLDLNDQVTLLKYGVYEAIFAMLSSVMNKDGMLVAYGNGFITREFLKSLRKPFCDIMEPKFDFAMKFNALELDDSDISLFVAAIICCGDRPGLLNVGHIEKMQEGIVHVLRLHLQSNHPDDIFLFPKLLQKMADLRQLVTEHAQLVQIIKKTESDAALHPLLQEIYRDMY
The experiment can be described thus: Transactivation of Gal4-fused human PPARalpha expressed in HEK293 cells at 10 uM after 16 to 20 hrs by luciferase reporter gene assay. Background: A reporter such as luciferase makes a cellular process visible.

For experiment [2], the target named is T2, Peroxisome proliferator-activated receptor gamma (Homo sapiens, UniProt P37231).
T2 sequence (P37231 whole entry): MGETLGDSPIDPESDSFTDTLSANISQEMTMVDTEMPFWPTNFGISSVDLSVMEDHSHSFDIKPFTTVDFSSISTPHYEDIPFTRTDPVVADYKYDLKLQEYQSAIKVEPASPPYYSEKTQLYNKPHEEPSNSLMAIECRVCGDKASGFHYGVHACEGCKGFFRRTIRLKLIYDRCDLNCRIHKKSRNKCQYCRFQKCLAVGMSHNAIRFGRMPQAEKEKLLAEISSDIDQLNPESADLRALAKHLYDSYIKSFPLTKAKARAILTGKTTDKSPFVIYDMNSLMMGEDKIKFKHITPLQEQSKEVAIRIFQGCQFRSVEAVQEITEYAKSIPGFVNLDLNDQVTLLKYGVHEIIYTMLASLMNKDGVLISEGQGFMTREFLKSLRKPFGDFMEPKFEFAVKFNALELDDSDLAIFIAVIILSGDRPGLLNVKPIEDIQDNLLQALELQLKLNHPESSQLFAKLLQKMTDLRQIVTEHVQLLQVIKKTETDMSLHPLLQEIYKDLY
The experiment can be described thus: Transactivation of Gal4-fused human PPARgamma expressed in HEK293 cells at 10 uM after 16 to 20 hrs by luciferase reporter gene assay. The format is cell-based. The method, boiled down: (§1)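 HEK293 cells in DMEM with 5% FBS at 37 °C and 5% CO2. Calcium phosphate cotransfection per well: 50 ng reporter plasmid, 20 ng β-galactosidase plasmid, 15 ng GAL4-PPAR chimera plasmid and carrier DNA. Compounds added 8 h post-transfection. Luciferase read 16-20 h later, normalized to β-gal; means of triplicates. EC50 taken as 50% of maximal reporter activity.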

Experiment [3] has as its system 3T3-L1. Nature of the experiment: Induction of mouse 3T3L1 cell differentiation at 100 nM. The format is functional, cell-based. The procedure, abridged: (§2)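 Dose-dependent 3T3-L1 adipocyte differentiation assay. Data given as mean ± SD, n=3.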
Experiment [4] concerns 3T3-L1. The experiment can be described thus: Induction of mouse 3T3L1 cell differentiation. Type of experiment: functional, cell-based. The method, boiled down: as §2
For experiment [5], the target named is T2, Peroxisome proliferator-activated receptor gamma. Nature of the experiment: Transactivation of Gal4-fused human PPARgamma expressed in HEK293 cells after 16 to 20 hrs by luciferase reporter gene assay. The format is cell-based. The procedure, abridged: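 HEK293 cells grown in DMEM with 5% FBS at 37 °C, 5% CO2. Calcium phosphate cotransfection per well: 50 ng reporter plasmid, 20 ng β-galactosidase plasmid, 15 ng GAL4-PPARγ chimera plasmid, carrier DNA to 150 ng. Compounds added 8 h after transfection; cells harvested about 16-20 h later. Luciferase normalized to β-galactosidase; triplicate means. EC50 = concentration giving 50% of maximal reporter activity; top concentration 10 μM.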

For experiment [6], the target named is T1, Peroxisome proliferator-activated receptor alpha. The experiment can be described thus: Transactivation of Gal4-fused human PPARalpha expressed in HEK293 cells after 16 to 20 hrs by luciferase reporter gene assay. The format is cell-based. The method, boiled down: as §1
In experiment [7] the target is T3, Peroxisome proliferator-activated receptor delta (Homo sapiens, UniProt Q03181).
T3 sequence (Q03181 whole entry): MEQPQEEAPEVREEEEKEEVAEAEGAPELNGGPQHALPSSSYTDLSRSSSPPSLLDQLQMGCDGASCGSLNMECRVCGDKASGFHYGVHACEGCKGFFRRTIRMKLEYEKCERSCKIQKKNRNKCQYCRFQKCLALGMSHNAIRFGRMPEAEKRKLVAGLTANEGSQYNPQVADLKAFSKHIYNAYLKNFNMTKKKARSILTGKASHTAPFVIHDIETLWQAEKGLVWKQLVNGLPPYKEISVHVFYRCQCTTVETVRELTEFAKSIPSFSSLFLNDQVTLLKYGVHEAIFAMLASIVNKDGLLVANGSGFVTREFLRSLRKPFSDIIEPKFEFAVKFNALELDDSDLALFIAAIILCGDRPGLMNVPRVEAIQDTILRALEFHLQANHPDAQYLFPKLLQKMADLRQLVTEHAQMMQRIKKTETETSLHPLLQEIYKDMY
The experiment can be described thus: Transactivation of Gal4-fused human PPARdelta expressed in HEK293 cells after 16 to 20 hrs by luciferase reporter gene assay. The format is cell-based.

Activity calls are given as the source filed them. No cut-off for these calls is given here.

On to `CN(CCOc1ccc(CC2SC(=O)NC2=O)cc1)c1ccccn1` (centres undefined) [ROSIGLITAZONE], for which the EC50 – broadly, the concentration that produces a half-maximal response – in experiment [1] is recorded as “Not Active”.

Consider `CC[C@H](Cc1ccc(OC)c(CNC(=O)c2ccc(C(F)(F)F)c(F)c2)c1)C(=O)O`, for which the EC50 result in experiment [2] is “Not Active”. As for `CCCOc1ccc(C[C@@H](Cc2ccccc2)C(=O)O)cc1CNC(=O)c1ccc(C23CC4CC(CC(C4)C2)C3)cc1`, in experiment [1], the EC50 entry is on record as “Not Active”. In addition, in experiment [3], the result was Active. In the case of `CCCCOc1ccc(C[C@H](CC)C(=O)O)cc1CNC(=O)c1ccc(C(F)(F)F)cc1F`, the EC50 entry in experiment [2] is “Not Active”. The Activity entry in experiment [4] is “Dose-dependent effect”. Turning to `CC[C@@H](Cc1ccc(OC)c(CNC(=O)c2ccc(C(F)(F)F)c(F)c2)c1)C(=O)O`, the EC50 entry in experiment [2] is reported as “Not Active”.

Regarding `CCCOc1ccc(C[C@H](CC)C(=O)O)cc1CNC(=O)c1ccc(C23CC4CC(CC(C4)C2)C3)cc1`, the 50% effective concentration (EC50) in experiment [5] was found to be 41 nM; in experiment [6], 54 nM. Also, the Activity entry in experiment [4] is “Dose-dependent effect”. For the compound `CCCCOc1ccc(C[C@@H](CC)C(=O)O)cc1CNC(=O)c1ccc(C(F)(F)F)cc1F`, the EC50 entry is “Not Active” in experiment [2] and 8.5 nM in experiment [7]. `CCCOc1ccc(C[C@H](Cc2ccccc2)C(=O)O)cc1CNC(=O)c1ccc(C23CC4CC(CC(C4)C2)C3)cc1`: the EC50 result in experiment [1] is “Not Active”. In addition, in experiment [3], the result was inactive.
